Source: ChEMBL document CHEMBL4673255, “Acylated 1H-1,2,4-Triazol-5-amines Targeting Human Coagulation Factor XIIa and Thrombin: Conventional and Microscale Synthesis, Anticoagulant Properties, and Mechanism of Action” (J Med Chem, 2020)

Columns and labels:
Plasma [1] = test: (§1) Anticoagulant activity in human platelet-rich plasma assessed as reduction in TF-induced thrombin generation by measuring half life of clotting time at 100 uM preincubated for 15 mins followed by TF addition by Z-Gly-Gly-Arg-AMC substrate based calibrated automated thrombography (Rvb= 3 +/- 0.5 min); assay type: functional, cell-free
In short: (§2)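 Tissue-factor-triggered homogeneous thrombin generation followed by fluorogenic substrate cleavage. Read-outs: clotting time (T1/2), peak amplitude (Amax, AU/L), time to peak (Tmax) and ETP (AU·min/L). DMSO and buffer served as controls. n = 3, mean ± SD.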

Prothrombin [2] = molecular target: T1, Prothrombin (Homo sapiens, UniProt P00734); test: Inhibition of human coagulation factor alpha-thrombin using Boc-Val-Pro-Arg-AMC as fluorogenic substrate measured at 1 min interval for 1 hr by fluorometric assay
Monoglyceride lipase = molecular target: T2, Monoglyceride lipase (Homo sapiens, UniProt Q99685); test: Inhibition of human recombinant MAGL using 1,3-dihydroxypropan-2-yl 4-pyren-1-ylbutanoate as substrate measured after 45 mins by reverse-phase HPLC-based fluorescence assay
T2 sequence (Q99685 whole entry): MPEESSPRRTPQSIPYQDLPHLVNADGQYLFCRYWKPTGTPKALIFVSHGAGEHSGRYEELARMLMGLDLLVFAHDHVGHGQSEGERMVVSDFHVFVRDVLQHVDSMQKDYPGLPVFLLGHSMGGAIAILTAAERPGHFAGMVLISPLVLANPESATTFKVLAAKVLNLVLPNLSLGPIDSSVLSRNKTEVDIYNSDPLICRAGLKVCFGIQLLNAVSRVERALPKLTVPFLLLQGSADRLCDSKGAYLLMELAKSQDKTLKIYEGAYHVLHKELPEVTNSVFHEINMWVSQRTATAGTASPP

HepG2 = test: Cytotoxicity against human HepG2 cells assessed as reduction in cell viability at 100 uM incubated for 48 hrs by alamar blue assay relative to control; assay type: cell-based; conditions: hepg2, 48 h
Plasma [3] = test: as §1, with “Tmax” for “half life”, “(reference value: 8.1” for “(Rvb= 3”, “0.6” for “0.5”; assay type: functional, cell-free; in short: as §2
Prothrombin [4] = molecular target: T1, Prothrombin; test: Inhibition of human coagulation factor thrombin using Boc-Val-Pro-Arg-AMC as fluorogenic substrate at 100 nM measured at 1 min interval for 1 hr by fluorometric assay relative to control
In short: (§3)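 Screening of crude microscale amide-coupling products. Conversion was measured by 1H NMR and product content normalised to 76 µmol/L in DMSO, then tested at 1 µM and 100 nM in the fluorogenic FXIIa or thrombin assay. A 0-conversion reaction served as blank. Percent inhibition is from triplicates.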

Coagulation factor XII = molecular target: T3, Coagulation factor XII (Homo sapiens, UniProt P00748); test: Inhibition of human coagulation factor XIIA using Boc-Gln-Gly-Arg-AMC as fluorogenic substrate measured at 1 min interval for 1 hr by fluorometric assay
T3 sequence (P00748 whole entry): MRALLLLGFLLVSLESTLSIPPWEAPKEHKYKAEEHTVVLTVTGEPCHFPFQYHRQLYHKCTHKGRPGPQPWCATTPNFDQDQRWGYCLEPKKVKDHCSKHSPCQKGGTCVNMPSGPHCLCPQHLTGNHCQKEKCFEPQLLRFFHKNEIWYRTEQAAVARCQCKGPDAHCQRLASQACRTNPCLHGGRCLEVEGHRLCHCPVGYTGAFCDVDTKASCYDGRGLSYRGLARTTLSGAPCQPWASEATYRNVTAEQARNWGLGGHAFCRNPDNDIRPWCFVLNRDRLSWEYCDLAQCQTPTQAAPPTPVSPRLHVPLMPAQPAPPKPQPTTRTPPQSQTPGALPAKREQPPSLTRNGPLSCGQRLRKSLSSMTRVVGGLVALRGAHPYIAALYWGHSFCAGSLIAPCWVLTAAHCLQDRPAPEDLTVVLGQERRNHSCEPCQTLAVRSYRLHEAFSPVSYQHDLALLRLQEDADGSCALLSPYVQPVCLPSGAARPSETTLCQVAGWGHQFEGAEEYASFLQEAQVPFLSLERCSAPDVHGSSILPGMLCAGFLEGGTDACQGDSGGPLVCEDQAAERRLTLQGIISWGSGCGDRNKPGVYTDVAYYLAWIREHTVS

[5] = Inhibition of porcine trypsin using Z-Gly-Gly-Arg-AMC as fluorogenic substrate measured at 1 min interval for 1 hr by fluorometric assay; set-up: species or system Sus scrofa
Plasma kallikrein = Plasma kallikrein (Homo sapiens, UniProt P03952); test: Inhibition of human kallikrein using Mes-dArg-Pro-Arg-AMC as fluorogenic substrate measured at 1 min interval for 1 hr by fluorometric assay
Coagulation factor XI = Coagulation factor XI (Homo sapiens, UniProt P03951); test: Inhibition of human coagulation factor XIA using Mes-dArg-Pro-Arg-AMC as fluorogenic substrate measured at 1 min interval for 1 hr by fluorometric assay
Plasma [6] = test: as §1, with “endogenous thrombin potential” for “half life of clotting time”, “(reference value: 1203” for “(Rvb= 3”, “44 AU.min/L)” for “0.5 min)”; assay type: functional; conditions: 0.25 h; in short: as §2
Plasminogen = Plasminogen (Homo sapiens, UniProt P00747); test: Inhibition of human plasmin using Mes-dArg-Phe-Arg-AMC as fluorogenic substrate measured at 1 min interval for 1 hr by fluorometric assay
[7] = molecular target: T4, Fatty-acid amide hydrolase 1 (Rattus norvegicus, UniProt P97612); test: Inhibition of FAAH in rat brain membrane using N-(2-hydroxyethyl)-4-pyren-1-ylbutanamide as substrate measured after 60 mins by reverse-phase HPLC-based fluorescence assay; assay type: cell membranes
T4 sequence (P97612 whole entry): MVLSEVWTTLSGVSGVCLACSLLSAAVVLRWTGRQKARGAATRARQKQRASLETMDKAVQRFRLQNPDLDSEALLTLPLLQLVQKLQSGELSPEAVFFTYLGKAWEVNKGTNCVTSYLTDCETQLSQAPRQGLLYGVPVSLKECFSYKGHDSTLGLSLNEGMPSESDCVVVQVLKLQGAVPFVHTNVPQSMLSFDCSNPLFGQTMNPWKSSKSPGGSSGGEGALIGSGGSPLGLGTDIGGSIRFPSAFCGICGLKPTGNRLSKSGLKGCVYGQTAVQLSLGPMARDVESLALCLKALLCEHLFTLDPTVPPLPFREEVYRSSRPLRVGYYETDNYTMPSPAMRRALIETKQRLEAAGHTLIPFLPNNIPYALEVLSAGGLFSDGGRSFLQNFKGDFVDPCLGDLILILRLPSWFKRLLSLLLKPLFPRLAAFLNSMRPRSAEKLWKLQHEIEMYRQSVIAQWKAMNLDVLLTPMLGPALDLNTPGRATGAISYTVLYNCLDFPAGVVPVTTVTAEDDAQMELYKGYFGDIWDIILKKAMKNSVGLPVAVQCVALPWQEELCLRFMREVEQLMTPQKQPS

[8] = molecular target: T5, Coagulation factor XII (Homo sapiens) (UniProt P00748); test: Inhibition of human coagulation factor XIIA using Boc-Gln-Gly-Arg-AMC as fluorogenic substrate at 100 nM measured at 1 min interval for 1 hr by fluorometric assay relative to control; in short: as §3
T5 sequence (whole entry): T3 sequence (P00748 whole entry)

Sequence of Plasminogen (P00747 97-580 limits assumed): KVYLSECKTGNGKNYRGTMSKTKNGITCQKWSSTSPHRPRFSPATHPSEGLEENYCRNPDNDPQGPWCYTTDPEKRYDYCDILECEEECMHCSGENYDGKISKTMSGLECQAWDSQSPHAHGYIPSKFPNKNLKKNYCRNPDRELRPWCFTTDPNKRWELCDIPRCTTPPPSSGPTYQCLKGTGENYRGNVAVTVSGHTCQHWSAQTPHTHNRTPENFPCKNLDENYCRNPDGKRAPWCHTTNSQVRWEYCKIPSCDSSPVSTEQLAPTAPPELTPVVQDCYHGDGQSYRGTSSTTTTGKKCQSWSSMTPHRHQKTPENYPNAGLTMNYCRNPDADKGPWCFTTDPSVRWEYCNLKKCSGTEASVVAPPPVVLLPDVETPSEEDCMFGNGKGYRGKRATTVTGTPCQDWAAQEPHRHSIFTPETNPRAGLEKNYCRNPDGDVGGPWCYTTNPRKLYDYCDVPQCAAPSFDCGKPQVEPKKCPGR
Sequence of Plasminogen (P00747 581-810 limits assumed): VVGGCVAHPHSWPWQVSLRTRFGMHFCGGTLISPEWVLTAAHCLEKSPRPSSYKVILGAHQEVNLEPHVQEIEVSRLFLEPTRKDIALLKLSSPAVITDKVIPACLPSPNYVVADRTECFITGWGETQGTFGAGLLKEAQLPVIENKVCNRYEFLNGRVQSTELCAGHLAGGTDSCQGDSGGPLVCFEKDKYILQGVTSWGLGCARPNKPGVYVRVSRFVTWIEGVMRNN
Sequence of Plasma kallikrein (P03952 20-390 limits assumed): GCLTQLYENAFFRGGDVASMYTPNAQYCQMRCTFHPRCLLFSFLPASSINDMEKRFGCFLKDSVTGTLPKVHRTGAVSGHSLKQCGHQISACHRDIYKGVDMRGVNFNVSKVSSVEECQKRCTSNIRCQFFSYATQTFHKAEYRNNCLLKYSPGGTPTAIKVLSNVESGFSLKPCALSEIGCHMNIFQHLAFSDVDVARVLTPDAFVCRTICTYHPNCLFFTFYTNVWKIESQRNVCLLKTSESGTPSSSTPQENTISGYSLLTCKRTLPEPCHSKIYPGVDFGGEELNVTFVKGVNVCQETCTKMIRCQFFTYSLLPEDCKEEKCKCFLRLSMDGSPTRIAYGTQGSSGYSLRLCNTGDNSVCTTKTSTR
Sequence of Plasma kallikrein (P03952 391-638 limits assumed): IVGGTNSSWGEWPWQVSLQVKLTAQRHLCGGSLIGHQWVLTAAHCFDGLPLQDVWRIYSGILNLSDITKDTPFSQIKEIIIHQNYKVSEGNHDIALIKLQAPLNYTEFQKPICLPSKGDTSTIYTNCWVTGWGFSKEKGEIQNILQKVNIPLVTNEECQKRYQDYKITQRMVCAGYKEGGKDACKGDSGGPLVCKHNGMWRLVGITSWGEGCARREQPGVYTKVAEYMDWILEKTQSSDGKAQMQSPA
Sequence of Coagulation factor XI (P03951 19-387 limits assumed): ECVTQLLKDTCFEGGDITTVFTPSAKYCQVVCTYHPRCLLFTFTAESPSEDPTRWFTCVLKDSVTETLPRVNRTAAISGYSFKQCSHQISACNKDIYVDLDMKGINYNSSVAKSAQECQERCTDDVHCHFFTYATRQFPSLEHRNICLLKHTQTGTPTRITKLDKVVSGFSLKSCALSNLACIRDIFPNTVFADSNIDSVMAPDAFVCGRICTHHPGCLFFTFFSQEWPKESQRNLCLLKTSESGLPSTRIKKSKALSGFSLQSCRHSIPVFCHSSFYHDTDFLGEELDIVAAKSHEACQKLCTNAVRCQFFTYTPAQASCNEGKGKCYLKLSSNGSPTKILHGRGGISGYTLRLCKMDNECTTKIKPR
Sequence of Coagulation factor XI (P03951 388-625 limits assumed): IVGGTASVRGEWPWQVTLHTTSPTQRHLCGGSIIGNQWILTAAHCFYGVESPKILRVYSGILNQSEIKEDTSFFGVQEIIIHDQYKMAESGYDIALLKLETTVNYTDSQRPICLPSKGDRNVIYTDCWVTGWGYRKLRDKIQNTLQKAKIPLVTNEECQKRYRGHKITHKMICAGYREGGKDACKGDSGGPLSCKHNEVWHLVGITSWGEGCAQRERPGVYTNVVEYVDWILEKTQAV

| SMILES | T1/2 (Plasma [1]) | IC50 (Prothrombin [2]) | IC50 (Monoglyceride lipase) | Activity (HepG2) | Tmax (Plasma [3]) | inhibition (Prothrombin [4]) | IC50 (Coagulation factor XII) | IC50 [5] | IC50 (Plasma kallikrein) | IC50 (Coagulation factor XI) | Activity (Plasma [6]) | IC50 (Plasminogen) | IC50 [7] | inhibition [8] |
| --- | --- | --- | --- | --- | --- | --- | --- | --- | --- | --- | --- | --- | --- | --- |
| Nc1nc(-c2ccccn2)nn1C(=O)c1cccc2ccccc12 | 2.7 min | 0.375 µM | > 5 µM | 8% | 7 min | 13% | 0.029 µM | > 5 µM | > 5 µM | > 5 µM | 738 AU.min/L | > 5 µM | > 5 µM | 77% |
| Nc1nc(-c2ccccn2)nn1C(=O)c1ccc2ccccc2c1 | 2.3 min | 0.027 µM | > 5 µM | 25% | 8 min | 55% | 0.138 µM | > 5 µM | > 5 µM | > 5 µM | 2160 AU.min/L | > 5 µM | > 5 µM | 19% |
